Experimental data reported in ChEMBL document CHEMBL3232782, “1,2,3,4,8,9,10,11-octahydrobenzo[j]phenanthridine-7,12-diones as new leads against Mycobacterium tuberculosis” (J Med Chem, 2014).

How the values were obtained:
Assay type in all cases: functional
[1] = test system: Mycobacterium tuberculosis; assay: Antimycobacterial activity against multidrug-resistant Mycobacterium tuberculosis LAM-1 assessed as bacterial growth index at 0.50 uM measured on day 6 by BACTEC MGIT 960TB method relative to control
Method in brief: (§1)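 MDR LAM-1, resistant to INH, RIF, rifabutin and prothionamide, was precultured in BACTEC MGIT vials to GI 300. It was inoculated with compound dilutions made from 1 mg/mL DMSO stocks in 7H9-OADC. Growth index was recorded daily. Day-6 GI was compared with an untreated culture diluted 100-fold (C/100) to set the critical 99% inhibitory concentration. Controls: INH 0.1 μM; moxifloxacin 1.14 μM.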

[2] = test system: Mycobacterium tuberculosis; assay: Antimycobacterial activity against multidrug-resistant Mycobacterium tuberculosis LAM-1 assessed as bacterial growth index at 0.25 uM measured on day 6 by BACTEC MGIT 960TB method relative to control; method in brief: as §1
[3] = test system: Mycobacterium tuberculosis; assay: Antimycobacterial activity against multidrug-resistant Mycobacterium tuberculosis LAM-1 assessed as bacterial growth index at 2.5 uM measured on day 6 by BACTEC MGIT 960TB method relative to control; method in brief: as §1

| SMILES | Growth_index [1] | Growth_index [2] | Growth_index [3] |
| --- | --- | --- | --- |
| CCOC(=O)C1CCc2ncc3c(c2C1)C(=O)C1=C(C3=O)C2CCC1C2 (stereo unspecified) | 367 | 1970 |  |
| CC(C)(C)C1CCc2ncc3c(c2C1)C(=O)C1=C(C3=O)C2CCC1C2 (stereo unspecified) | 1982 |  | 537 |
| CCOC(=O)C1CCc2ncc3c(c2C1)C(=O)C1=C(C3=O)C2CCC1CC2 (stereo unspecified) | 638 | 2382 |  |
